Screening data (PubChem)
T cruzi repl: T. cruzi replication inhibition; hit rate 1.4% among 300,000; T. cruzi beta-gal in NIH3T3, luminescence, 90 h; inhibition, % (test concentration not listed);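 active = mean inhibition across valid replicates above about 55%, limit read from the data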;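 also: signal also drops with host cell toxicity which is not excluded here; higher percent means less beta-gal luminescence so fewer parasites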
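assay system = mouse NIH/3T3 fibroblasts infected with β-gal-expressing T. cruzi Tulahuen C4 | input = 5,000 NIH/3T3 host cells per well | buffer or medium = DMEM plus 2% FBS | timing = 3 h host attachment, then at least 90 h co-culture | measured by = GalScreen luminescence, 60 min | evaluation = luminescence reflecting intracellular parasite burden, expressed as percent inhibition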
Calb FLC: affects C. albicans growth with fluconazole. growth inhibition, % (no concentration beside the values). C. albicans CaCi-2 + fluconazole, Alamar Blue growth, 48 h. hit rate 0.57% among 300,000;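 active = growth inhibition above about 58% in most replicates, limit read from the data, passing the limit was not always enough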;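 also: all wells also contain fluconazole at 8 µg/ml as a sub-toxic cotreatment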
PolyA inh: blocks polyadenylation in yeast reporter cells. S. cerevisiae SKY197-pL101 polyadenylation reporter, beta-gal luminescence; efflux-impaired pdr1/pdr3 knockout yeast; score 100 = 6 SD above DMSO. activity score, % at 12 µM. hit rate 0.02% among 300,000;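 active = lowest replicate activity score at least 50, where 100 means six control SD above control mean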;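 also: yeast exposed to compound for 9 h at 30 °C; higher score means more reporter readthrough which indicates perturbed polyadenylation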
NLRP3 yeast inh: blocks the NALP3 inflammasome reconstituted in yeast; Yeast reconstituted NLRP3/ASC/caspase-1, beta-gal luminescence, 24 h; inhibition, % at 10 µM; hit rate 0.39% among 330,000; AID 2825;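 active = inhibition of 50% or more; inactive = inhibition below 50%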
L major viab: Leishmania major promastigote growth inhibition; Leishmania major promastigotes, resazurin fluorescence viability; AID 1063; inhibition, % at 10 µM; hit rate 9% among 200,000; in the data active = inhibition above about 50%;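 also: promastigotes grown with compound for 44 hours at 28 °C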
NALP1 yeast inh: blocks the NALP1 inflammasome reconstituted in yeast. S. cerevisiae NALP1/ASC/caspase-1 growth, X-gal OD620, 72 h. inhibition, % at 10 µM. hit rate 0.61% among 280,000. AID 2071; in the data active = inhibition mostly above about 24%, no sharp cut-off; inactive = mostly below about 32%
Numbers stand for hits; . = inactive; / = no result given. This excerpt belongs to a sample that is enriched for hits.

SMILES	T cruzi repl	Calb FLC	PolyA inh	NLRP3 yeast inh	L major viab	NALP1 yeast inh
C=CCc1ccccc1OCC(O)CN1CCN(Cc2ccc3c(c2)OCO3)CC1 (stereo not given)	.	.	.	.	93.2	.
CC(=O)Nc1ccc(S(=O)(=O)N2CCC(C(=O)NCc3ccco3)CC2)cc1	.	.	.	.	/	.
CCOC(=O)C1=C(c2ccccc2)N=C2SCC(=O)N2C1c1cccc(OC)c1 (stereo not given)	.	.	.	.	.	.
S=c1[nH]c2ncccc2o1	.	.	.	.	.	.
COc1ccc(C2CC(c3ccccc3OC(C)=O)=NN2C(=O)/C=C/c2ccccc2)cc1 (stereo not given)	.	.	.	.	97	.
COc1ccc(OCCCN2CCCC(C)C2)cc1 (stereo not given)	.	.	.	.	97	/
CON/C=C(\C=Nc1ccc(Cl)cc1Cl)c1ncc(C(F)(F)F)cc1Cl	.	94	.	.	.	.
O=C(CCN1CCN(C/C=C/c2ccccc2)CC1)Nc1ccccc1F	.	.	.	.	97.2	.
CC1CC(C)CN(CCOc2ccc(Br)cc2)C1 (stereo not given)	.	.	.	.	82	.
COc1ccc(NC(=O)COC(=O)Cc2coc3cc(OC)ccc23)c(OC)c1	/	/	/	.	/	/
COC(=O)[C@@H]1CC[C@H](C)[C@@H](c2ccc(C)cc2)N1C(=O)c1ccc(/C=N/OC[C@@H](O)[C@H]2O[C@@H]3OC(C)(C)O[C@@H]3[C@H]2O)cc1	.	.	.	.	.	.
CC(=O)c1sc(-c2ccc(Cl)cc2)nc1C	.	.	.	.	.	.
COc1ccc(/C=C/C(=O)Nc2cccc(S(=O)(=O)N3CCCC3)c2)cc1OC	.	.	.	.	55.2	.
O=C(COCC(=O)Nc1cccc(C(F)(F)F)c1)Nc1cccc(C(F)(F)F)c1	.	.	.	.	.	38
C=C(C)CSc1nc2sc3c(c2c(=O)n1-c1ccccc1)CCN(C)C3	55	.	.	.	/	.
O=C(/C=C/Nc1ccc([N+](=O)[O-])cc1Br)c1cccc2ccccc12	.	.	.	.	75	.
C/C(=N\OCc1ccccc1C#N)c1cc2ccccc2o1	.	.	.	.	.	.
CCOC(=O)N1CCC(n2c(SCC(=O)N3CCCC3)nc3ccccc3c2=O)CC1	.	.	.	.	.	.
CCOC(=O)C1=C(O)/C(=C\c2sccc2C)N=C1C	.	.	.	.	.	.
ClC1=C(Cl)C(Cl)=C(Cl)C1=C/C=C/c1ccccc1	62.9	.	.	.	/	.
O=C(NC1CCCN(Cc2ccc(Cl)cc2)C1)c1cnc2ccccn2c1=O (stereo not given)	.	.	.	.	/	.
OCCC1CN(Cc2ccc3nsnc3c2)CCN1CCc1ccccc1 (stereo not given)	.	/	/	.	84	.
COc1ccc(-c2cnnn2-c2ccc([N+](=O)[O-])cc2)cc1	.	.	.	.	/	.
Cc1ccc(OCC(=O)N2CCc3ccccc32)cc1	.	.	.	.	.	.
COc1ccc(/C=N/NC(=O)c2nc(-c3ccccc3)n(-c3ccccc3)n2)c(O)c1	.	.	.	.	99	.
SMILES	T cruzi repl	Calb FLC	PolyA inh	NLRP3 yeast inh	L major viab	NALP1 yeast inh
O=C(COS(=O)c1ccccc1)Nc1cc(Cl)ccc1N1CCOCC1 (stereo not given)	.	64	.	.	.	.
O=C(NC(=S)NC1CCN(Cc2ccccc2)CC1)c1ccc(F)cc1	.	.	.	.	/	.
Clc1ncnc2scc(-c3ccc(Br)cc3)c12	.	.	.	.	94	.
Cc1ccc(NC(=O)C2C3C=CC(O3)C2C(=O)O)c(C)c1 (stereo not given)	.	.	.	.	/	.
Cc1ccc2c(c1)C(c1ccc([N+](=O)[O-])cc1)=NNC(c1ccc(Br)cc1)=N2	.	.	.	.	53.4	.
Cc1ccc(NCCC(=O)c2cccc([N+](=O)[O-])c2)cc1	.	.	.	.	100	/
COc1ccc(-c2nc(CSCC(=O)NC3CCN(Cc4ccccc4)CC3)c(C)o2)cc1OC	.	.	.	.	/	.
NC(=O)c1ccc(N=Cc2ccc([N+](=O)[O-])s2)cc1	/	/	/	/	100	.
C/C=C/c1ccc(OCC(=O)OCc2csc(CC(=O)Nc3ccccc3C)n2)c(OC)c1	.	.	.	.	/	.
C=CCNCCOc1ccc(C)cc1[N+](=O)[O-]	.	.	.	.	.	.
CCOc1cccc(OCCCNCCCOC)c1	.	.	.	.	88	.
CC(=O)[C@@]1(O)C(C)CC2C3C=C(C)C4=Cc5c(cnn5-c5ccccc5)C[C@]4(C)C3C(O)C[C@@]21C (stereo not given in full)	64.3	/	.	/	/	.
OC(COC(c1ccc(Cl)cc1)c1ccc(Cl)cc1)CN1CCc2ccccc2C1 (stereo not given)	62	.	.	.	.	.
CC12CCC(=O)N1C(C(=O)OCC(=O)Nc1ccc(Cl)c(Cl)c1)CS2 (stereo not given)	.	.	.	.	.	.
CC(=NCCc1c(C)[nH]c2ccc(OC(F)(F)F)cc12)C1=C(O)CC(c2ccccc2)CC1=O (stereo not given)	.	.	.	.	.	.
Fc1ccc(CNc2nc(-c3cccnc3)nc3ccccc23)cc1	56.3	.	.	.	/	.
COc1ccc(C(=O)COc2cccc(NC(=O)c3ccco3)c2)cc1	.	.	.	.	59	.
O=C(Cn1nc(Cc2cccnc2)c2ccccc2c1=O)Nc1cccnc1Cl	.	.	.	.	.	.
Cc1ccc2c(c1)C(=O)C(=O)N2Cc1ccccc1	/	/	/	.	/	/
Cc1cc([N+](=O)[O-])nn1Cc1ccc(C(=O)N/N=C/c2ccc(N(C)C)cc2)cc1	.	.	.	.	/	.
COc1ccc(-c2cc(=O)c3cc(O)ccc3o2)cc1	.	.	.	.	.	.
CC1CC(C)CN(C(=S)Nc2ccc(SC(F)F)cc2)C1 (stereo not given)	.	.	.	.	73	.
CC1(NC(=O)Nc2ccccc2)CCS(=O)(=O)C1 (stereo not given)	.	.	.	.	/	/
CCOC(=O)c1cc2c(ccn2-c2ccc(F)cc2)n1CC(=O)N1CCN(C(=O)c2ccco2)CC1	.	.	.	.	.	.
Oc1ccccc1N=Nc1ccccc1O	59	94	.	/	100	.
Cc1ccc(S(=O)(=O)CCC(=O)OC(C)C(=O)c2c(C)[nH]c3ccccc23)cc1 (stereo not given)	.	.	.	.	.	.
C=CCNC(=O)NC(=O)CSc1nc2cc([N+](=O)[O-])ccc2n1-c1cccc(C(F)(F)F)c1	.	.	.	.	.	.
Cc1cc(C)n2nc(SCc3nnc(SCCCCl)o3)nc2n1	.	.	.	.	.	.
Cc1nn(Cc2ccccc2)c(C)c1NC(=O)c1ccc([N+](=O)[O-])cc1[N+](=O)[O-]	56	.	.	.	63	.
S=C(NCc1ccccc1)NCc1cccc(CNC(=S)NCc2ccccc2)c1	.	.	.	.	85	/
